Assay results reported in ChEMBL document CHEMBL1130095, “Synthesis of analogs of 2-methoxyestradiol with enhanced inhibitory effects on tubulin polymerization and cancer cell growth” (J Med Chem, 1997).

The molecules below were run against Estrogen receptor (Rattus norvegicus) (UniProt P06211+Q62986) (assay: Relative binding affinity for estrogen receptor using a tritium labeled estrogen as the tracer and immature rat uterine cytosol). Conditions: Uterus.
Assay type: protein assay
Summary of the method: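 Competitive radiometric binding with a tritiated estrogen tracer and immature rat uterine cytosol as receptor source, incubated at 0 °C for 18 or 20 h. […] Coefficient of variation between replicate experiments is typically below 30%.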

With `CCOc1cc2c(cc1O)/C(=N\O)C[C@@H]1[C@@H]2CC[C@]2(C)[C@@H](O)CC[C@@H]12` as the molecule, how does the relative binding affinity (RBA) read?
Its relative binding affinity (RBA) is under 0.001.

How did the relative binding affinity (RBA) turn out when `COc1cc2c(cc1O)CC[C@@H]1[C@@H]2CC[C@]2(C)[C@@H](O)CC[C@@H]12` [2-METHOXYESTRADIOL] was run?
The relative binding affinity (RBA) was 0.245.

Each molecule was assayed on HOP-62 (assay: In vitro cytotoxicity value corresponding to 50% growth inhibition against HOP-62(non small cell lung) cell line.). Conditions: Homo sapiens.
Assay type: functional

`CCOc1cc2c(cc1O)/C(=N\O)C[C@@H]1[C@@H]2CC[C@]2(C)[C@@H](O)CC[C@@H]12` was tested. Which GI50 did it give?
Its GI50 is 11 nM.

These molecules were tested on Panel (Carcinoma cell lines) (assay: Mean graph midpoint for growth inhibition of all human cancer cell lines). Conditions: not given.
Assay type: functional

How did the GI50 turn out when `CCOc1cc2c(cc1O)/C(=N\O)C[C@@H]1[C@@H]2CC[C@]2(C)[C@@H](O)CC[C@@H]12` was run?
Its GI50 is 79 nM.

Which GI50 does the source give for `COc1cc2c(cc1O)CC[C@@H]1[C@@H]2CC[C@]2(C)[C@@H](O)CC[C@@H]12` [2-METHOXYESTRADIOL] here?
Its GI50 is 1300 nM.

Each molecule was assayed against T1, Tubulin (Bos taurus, UniProt Q6B856+Q862L2+Q862F3) (assay: Evaluated for inhibition of tubulin polymerization.). Conditions: not given.
Assay type: functional
Summary of the method: (§1)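 Electrophoretically homogeneous bovine brain tubulin at 1.2 mg/mL (12 µM), preincubated at 26 °C with varying compound concentrations, then chilled on ice before GTP was added. Assembly was followed at 26 °C by turbidity at 350 nm, and the extent was read at 20 min. IC50 was derived graphically from at least two independent assays.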

With `COc1cc2c(cc1O)CC[C@@H]1[C@@H]2CC[C@]2(C)[C@@H](O)CC[C@@H]12` [2-METHOXYESTRADIOL] as the molecule, how does the IC50 read?
The IC50 was 3.1 µM.

Each molecule was assayed on SF-539 (assay: The In vitro cytotoxicity corresponding to 50% growth inhibition against […] (central nervous system) cell line.). Conditions: Homo sapiens.
Assay type: functional

With `CCOc1cc2c(cc1O)/C(=N\O)C[C@@H]1[C@@H]2CC[C@]2(C)[C@@H](O)CC[C@@H]12` as the molecule, how does the GI50 read?
Its GI50 is 13 nM.

How did the GI50 turn out when `COc1cc2c(cc1O)CC[C@@H]1[C@@H]2CC[C@]2(C)[C@@H](O)CC[C@@H]12` [2-METHOXYESTRADIOL] was run?
The GI50 was 320 nM.

The molecules below were run against T1, Tubulin (assay: The compound was evaluated for inhibition of tubulin polymerization, which is purified from bovine brain). Conditions: not given.
Assay type: functional
Summary of the method: as §1

`CCOc1cc2c(cc1O)/C(=N\O)C[C@@H]1[C@@H]2CC[C@]2(C)[C@@H](O)CC[C@@H]12` was tested. Which IC50 did it give?
The IC50 was 1.1 µM.

What follows are molecules tested on DU-145 (assay: The In vitro cytotoxicity value corresponding to 50% growth inhibition against DU-145 (prostate) cell line.). Conditions: Homo sapiens.
Assay type: functional

With `CCOc1cc2c(cc1O)/C(=N\O)C[C@@H]1[C@@H]2CC[C@]2(C)[C@@H](O)CC[C@@H]12` as the molecule, how does the GI50 read?
Its GI50 is 26 nM.

`COc1cc2c(cc1O)CC[C@@H]1[C@@H]2CC[C@]2(C)[C@@H](O)CC[C@@H]12` [2-METHOXYESTRADIOL] was tested. Which GI50 did it give?
The GI50 was 1800 nM.

These molecules were tested against Tubulin beta chain (Bos taurus) (UniProt Q6B856) (assay: Evaluated for % inhibition of colchicine binding to tubulin.). Conditions: concentration not given here.
Set-up: concentration or dose not given beside the values
Summary of the method: (§2)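 Mixtures held 1.0 µM bovine brain tubulin (0.1 mg/mL), 5.0 µM [³H]colchicine and 50 µM inhibitor, incubated 10 min at 37 °C. Bound-colchicine inhibition is given as percent, from triplicate samples in each experiment.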

Sequence of Tubulin beta chain (Bos taurus) (Q6B856 whole entry): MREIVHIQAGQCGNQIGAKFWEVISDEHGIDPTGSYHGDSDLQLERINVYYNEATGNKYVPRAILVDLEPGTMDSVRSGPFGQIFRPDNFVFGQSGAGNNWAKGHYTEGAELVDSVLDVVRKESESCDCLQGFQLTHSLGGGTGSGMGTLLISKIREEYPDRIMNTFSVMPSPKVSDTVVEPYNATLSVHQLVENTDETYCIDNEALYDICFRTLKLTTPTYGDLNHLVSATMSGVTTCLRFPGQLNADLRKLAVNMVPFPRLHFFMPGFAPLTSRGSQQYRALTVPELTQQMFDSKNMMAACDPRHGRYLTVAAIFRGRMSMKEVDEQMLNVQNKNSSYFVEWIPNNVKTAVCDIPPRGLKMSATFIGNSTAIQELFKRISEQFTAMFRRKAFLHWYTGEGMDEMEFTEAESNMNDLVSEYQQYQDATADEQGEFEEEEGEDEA

How did the inhibition turn out when `COc1cc2c(cc1O)CC[C@@H]1[C@@H]2CC[C@]2(C)[C@@H](O)CC[C@@H]12` [2-METHOXYESTRADIOL] was run?
Its inhibition is 19%.

These molecules were tested on MDA-MB-435 (assay: In vitro cytotoxicity value corresponding to 50% growth inhibition against MDA-MB-435 (breast) cell line.). Conditions: Homo sapiens.
Assay type: functional

With `CCOc1cc2c(cc1O)/C(=N\O)C[C@@H]1[C@@H]2CC[C@]2(C)[C@@H](O)CC[C@@H]12` as the molecule, how does the GI50 read?
The GI50 was 10 nM.

For `COc1cc2c(cc1O)CC[C@@H]1[C@@H]2CC[C@]2(C)[C@@H](O)CC[C@@H]12` [2-METHOXYESTRADIOL], which GI50 is on record?
The GI50 was 80 nM.

Each molecule was assayed on OVCAR-3 (assay: In vitro cytotoxicity value corresponding to 50% growth inhibition against OVCAR-3 (ovarian) cell line.). Conditions: Homo sapiens.
Assay type: functional

For `CCOc1cc2c(cc1O)/C(=N\O)C[C@@H]1[C@@H]2CC[C@]2(C)[C@@H](O)CC[C@@H]12`, which GI50 is on record?
Its GI50 is 17 nM.

Which GI50 does the source give for `COc1cc2c(cc1O)CC[C@@H]1[C@@H]2CC[C@]2(C)[C@@H](O)CC[C@@H]12` [2-METHOXYESTRADIOL] here?
The GI50 was 210 nM.

What follows are molecules tested on SN12C (assay: In vitro cytotoxicity value corresponding to 50% growth inhibition against SN12C (renal) cell line.). Conditions: Homo sapiens.
Assay type: functional

How did the GI50 turn out when `CCOc1cc2c(cc1O)/C(=N\O)C[C@@H]1[C@@H]2CC[C@]2(C)[C@@H](O)CC[C@@H]12` was run?
The GI50 was 21 nM.

How did the GI50 turn out when `COc1cc2c(cc1O)CC[C@@H]1[C@@H]2CC[C@]2(C)[C@@H](O)CC[C@@H]12` [2-METHOXYESTRADIOL] was run?
Its GI50 is 950 nM.

Each molecule was assayed on UACC-62 (assay: In vitro cytotoxicity value corresponding to 50% growth inhibition against UACC-62(melanoma) cell line.). Conditions: Homo sapiens.
Assay type: functional

For `CCOc1cc2c(cc1O)/C(=N\O)C[C@@H]1[C@@H]2CC[C@]2(C)[C@@H](O)CC[C@@H]12`, which GI50 is on record?
The GI50 was 17 nM.

For `COc1cc2c(cc1O)CC[C@@H]1[C@@H]2CC[C@]2(C)[C@@H](O)CC[C@@H]12` [2-METHOXYESTRADIOL], which GI50 is on record?
Its GI50 is 360 nM.

These molecules were tested on HCT-116 (assay: The In vitro cytotoxicity value is the concentration of the compound corresponding to 50% growth inhibition againstHCT-116 (colon) cell line.). Conditions: Homo sapiens.
Assay type: functional

How did the GI50 turn out when `COc1cc2c(cc1O)CC[C@@H]1[C@@H]2CC[C@]2(C)[C@@H](O)CC[C@@H]12` [2-METHOXYESTRADIOL] was run?
Its GI50 is 470 nM.

The molecules below were run on HOP-62 (assay: The In vitro cytotoxicity value is the concentration corresponding to 50% growth inhibition against HOP-62 (non small cell lung) cell line.). Conditions: Homo sapiens.
Assay type: functional

`COc1cc2c(cc1O)CC[C@@H]1[C@@H]2CC[C@]2(C)[C@@H](O)CC[C@@H]12` [2-METHOXYESTRADIOL] was tested. Which GI50 did it give?
Its GI50 is 700 nM.

What follows are molecules tested on HCT-116 (assay: In vitro cytotoxicity value corresponding to 50% growth inhibition against HCT116 (colon) cell line.). Conditions: Homo sapiens.
Assay type: functional

With `CCOc1cc2c(cc1O)/C(=N\O)C[C@@H]1[C@@H]2CC[C@]2(C)[C@@H](O)CC[C@@H]12` as the molecule, how does the GI50 read?
The GI50 was 11 nM.

The molecules below were run against Tubulin (Bos taurus) (UniProt Q6B856+Q862L2+Q862F3) (assay: The compound was evaluated for inhibition of colchicine binding to tubulin.). Conditions: concentration not given here.
Assay type: protein assay
Summary of the method: as §2

`CCOc1cc2c(cc1O)/C(=N\O)C[C@@H]1[C@@H]2CC[C@]2(C)[C@@H](O)CC[C@@H]12` was tested. Which inhibition did it give?
Its inhibition is 63%.
